Compounds with a hit are over-represented: about 5.8% of the library has one in this group of screens.
GASC1 inh = KDM4C (human) demethylase inhibition; Q9H3R0; GST-KDM4C 2-372, H3K9me3 peptide, LANCE TR-FRET; inhibition, % at 12.5 µM; 96,000 tested, 0.15% active;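 active means mean replicate inhibition above about 25%, with at least 55% of replicates also reaching it, limit read from the data, passing the limit was not always enough; inconclusive means only one of those two conditions met; inactive means neither condition met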
Target sequence (Q9H3R0 2-372 limits assumed): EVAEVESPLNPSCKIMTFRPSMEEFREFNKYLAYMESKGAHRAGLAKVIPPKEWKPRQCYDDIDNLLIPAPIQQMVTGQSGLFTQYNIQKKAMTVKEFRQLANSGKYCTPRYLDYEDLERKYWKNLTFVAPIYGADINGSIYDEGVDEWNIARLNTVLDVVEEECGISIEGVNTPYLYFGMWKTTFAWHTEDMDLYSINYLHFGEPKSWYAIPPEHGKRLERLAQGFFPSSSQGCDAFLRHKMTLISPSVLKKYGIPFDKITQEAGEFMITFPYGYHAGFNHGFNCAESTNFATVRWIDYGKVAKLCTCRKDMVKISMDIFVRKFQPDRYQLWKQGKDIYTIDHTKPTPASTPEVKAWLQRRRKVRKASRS
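System: N-terminal GST-fused human GASC-1 (KDM4C) fragment, residues 2-372; amount: enzyme final amount 10 nM; incubation: reaction 30 min RT, detection step 1 h RT; medium: HEPES buffer, pH 7.5, plus ascorbate; technique: LANCE TR-FRET, Eu antibody, ULight-streptavidin, EDTA, ex 340 nm, em 618/671 nm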
IDH1 R132H inh = blocks human IDH1 R132H reductase activity; inhibition, % at 10 µM; O75874; 70,000 tested, 0.18% active; diaphorase/resazurin fluorescence, 60 min; in the data active means inhibition above about 34%; inconclusive means no clear call, values can overlap the other calls; inactive means below about 11%
Pf Dd2 inh = blocks growth of Plasmodium falciparum Dd2 parasites. P. falciparum Dd2 growth, SYBR Green, 72 h; stronger effect = lower value. activity change, % at 10 µM. 94,000 tested, 2.3% active; in the data active means activity change below about -80%; inconclusive means no clear call, values can overlap the other calls
T cruzi growth-1 = T. cruzi proliferation inhibition. T. cruzi beta-gal in NIH3T3, GalScreen luminescence, 90 h. 77,000 tested, 5.9% active. inhibition, % at 8.34 µM;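 active means mean inhibition above about 93%, with at least 55% of replicates each passing it, limit read from the data, passing the limit was not always enough; inconclusive means only one of those two conditions holds; inactive means neither condition holds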
T cruzi growth-2 = blocks T. cruzi growth in NIH3T3 host cells. 5,600 tested, 72% active. shares compounds with T cruzi growth-1. T. cruzi beta-gal in NIH3T3, GalScreen luminescence, 90 h. inhibition, % at 8.35 µM;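 active means mean replicate inhibition above about 95% and at least 55% of replicates individually reaching it, limit read from the data; inconclusive means only one of the two criteria is met; inactive means neither criterion is met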
T cruzi growth-3 = blocks T. cruzi growth in NIH3T3 host cells; shares compounds with T cruzi growth-1; T. cruzi beta-gal in NIH3T3, GalScreen luminescence, 90 h; inhibition, % at 2.09 µM; 5,600 tested, 21% active; AID 651740;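 active means mean inhibition above about 95%, with at least 55% of replicates also reaching it, limit read from the data; inconclusive means meets just one of the two conditions; inactive means meets neither condition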
NIH3T3 tox = kills mouse NIH/3T3 fibroblasts; shares compounds with T cruzi growth-1; NIH/3T3 viability, CellTiter-Glo ATP luminescence, 90 h; cytotoxicity (signal decrease), % at 8.35 µM; 5,600 tested, 14% active; AID 651742;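 active means mean signal decrease across replicates above about 35% based on untreated-well scatter, with enough replicates individually passing, limit read from the data; inconclusive means no rule stated though some were filed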
3T3 cytotox 2 = kills mouse NIH/3T3 fibroblasts. shares compounds with T cruzi growth-1. NIH/3T3 viability, CellTiter-Glo ATP luminescence, 90 h. inhibition, % at 24.9 µM. 5,600 tested, 56% active. AID 651744;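 active means mean loss of cell viability signal at or above a set limit, and enough replicates individually reaching it; inconclusive means meets only the mean limit or only the replicate share; inactive means meets neither condition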
Hits are given with their value; . = inactive; ? = inconclusive; / = not tested or not shown.

SMILES | GASC1 inh | IDH1 R132H inh | Pf Dd2 inh | T cruzi growth-1 | T cruzi growth-2 | T cruzi growth-3 | NIH3T3 tox | 3T3 cytotox 2
COc1ccc2c3c([nH]c2c1)[C@@H](CO)N(C(=O)CN(C)C)CC31CN(Cc2ccccc2)C1 | . | / | . | / | / | / | / | /
Cc1cccc(-c2ccc([C@H]3[C@@H](CO)N4CCCCN(Cc5ccncc5)C[C@@H]34)cc2)c1 | . | / | . | 103.1 | 110.8 | . | . | 105.2
CC(C)CC#Cc1cnc2c(c1)C(=O)N([C@H](C)CO)C[C@H](C)[C@H](CN(C)Cc1cccc(F)c1)O2 | . | . | . | ? | 107 | . | . | .
Cc1ccc(S(=O)(=O)N(C)C[C@H]2OCCCC[C@@H](C)Oc3ccc(NC(=O)NC4CCCCC4)cc3C(=O)N([C@@H](C)CO)C[C@H]2C)cc1 | . | / | . | 100 | 108 | . | . | .
COc1ccc(S(=O)(=O)Nc2ccc3c(c2)C(=O)N([C@@H](C)CO)C[C@@H](C)[C@H](CN(C)S(=O)(=O)c2ccc(Cl)cc2)OCCCC[C@@H](C)O3)cc1 | . | . | . | ? | 105 | 104 | . | 33
O=C(c1ccc2c(c1)OCO2)N1C[C@@H]2N[C@H](C1)C2c1ccc(-c2cncnc2)cc1 (stereo partly specified) | . | / | . | / | / | / | / | /
C[C@H](O)C#Cc1ccc2c(c1)O[C@H](CN(C)Cc1ccc(-c3ccccc3)cc1)[C@H](C)CN([C@H](C)CO)S2(=O)=O | . | / | . | 99 | 97 | 97 | . | 106
CCC(=O)N1[C@H](CO)[C@@H]2c3ccccc3N(S(=O)(=O)c3ccc(F)cc3)C[C@@H]21 | . | / | . | . | / | / | / | /
O=C(NCC[C@H]1CC[C@@H](NC(=O)c2cccnc2)[C@@H](CO)O1)Nc1ccc(F)cc1 | . | . | . | . | / | / | / | /
COCC(=O)N(C)C[C@H]1Oc2cc(C#Cc3ccccc3)ccc2S(=O)(=O)N([C@@H](C)CO)C[C@@H]1C | . | . | . | . | / | / | / | /
C[C@@H]1CN([C@@H](C)CO)C(=O)c2cc(NC(=O)CCC(F)(F)F)ccc2O[C@@H](C)CCCCO[C@H]1CN(C)Cc1ccc(Cl)c(Cl)c1 | . | . | . | . | / | / | / | /
N#C[C@@H]1N[C@H](CO)[C@@H]1c1ccc(C#CC2CCCC2)cc1 | . | / | . | . | / | / | / | /
Cc1noc(C)c1NC(=O)Nc1ccc2c(c1)C(=O)N([C@@H](C)CO)C[C@H](C)[C@@H](CN(C)S(=O)(=O)c1ccc(Cl)cc1)OCCCC[C@@H](C)O2 | . | / | . | 98.8 | . | . | . | .
CO[C@@H]1CN(C)C(=O)c2cc(NC(=O)C3CCOCC3)ccc2OC[C@@H](C)N(CC2CCOCC2)C[C@H]1C | . | . | / | . | / | / | / | /
COc1ccccc1C(=O)Nc1ccc2c(c1)C(=O)N(C)C[C@@H](OC)[C@H](C)CN(C(C)=O)[C@@H](C)CO2 | . | . | . | . | / | / | / | /
C[C@@H]1CN([C@H](C)CO)S(=O)(=O)c2ccc(-c3ccc(F)cc3)cc2O[C@H]1CN(C)C(=O)Nc1ccc(F)cc1 | . | / | . | 114 | 106 | . | 38 | 74
O=C(C[C@H]1CC[C@@H]2[C@H](COC[C@@H](O)CN2Cc2ccccc2)O1)N[C@@H]1CCN(Cc2ccccc2)C1 | . | / | . | . | / | / | / | /
C[C@H]1CN([C@@H](C)CO)C(=O)c2cc(/C=C/c3ccccc3)cnc2O[C@@H]1CN(C)C(=O)C1CCC1 | . | . | . | ? | ? | . | . | .
C[C@@H]1CN([C@@H](C)CO)C(=O)c2cc(NC(=O)Nc3ccc4c(c3)OCO4)ccc2O[C@@H](C)CCCCO[C@@H]1CN(C)C | . | / | / | . | / | / | / | /
CO[C@H]1CN(C)C(=O)c2ccc(NC(=O)c3cccc(F)c3)cc2OC[C@H](C)NC[C@@H]1C | . | . | . | . | / | / | / | /
C[C@@H]1CCCCO[C@H](CN(C)Cc2ccc3c(c2)OCO3)[C@H](C)CN([C@@H](C)CO)C(=O)c2cc(NC(=O)c3ccncc3)ccc2O1 | . | . | . | 112 | . | . | . | .
C[C@H]1CCCCO[C@H](CN(C)Cc2ccncc2)[C@@H](C)CN([C@@H](C)CO)C(=O)c2cc(NC(=O)CCCN(C)C)ccc2O1 | . | . | . | 99.3 | . | . | . | .
Cc1ccc(CNC(=O)c2cccc(Cn3cc(Cl)cn3)c2)cc1 | / | . | / | / | / | / | / | /
COc1ccc(NC(=O)Nc2ccc3c(c2)C(=O)N([C@H](C)CO)C[C@@H](C)[C@H](CN(C)C(=O)Nc2ccc4c(c2)OCO4)OCCCC[C@@H](C)O3)cc1 | . | . | . | 117 | 111 | . | . | .
COc1ccc(S(=O)(=O)Nc2ccc3c(c2)C(=O)N([C@@H](C)CO)C[C@@H](C)[C@H](CN(C)S(=O)(=O)c2ccc(F)cc2)OCCCC[C@@H](C)O3)cc1 | . | . | . | 107.6 | 114.1 | . | . | .
SMILES | GASC1 inh | IDH1 R132H inh | Pf Dd2 inh | T cruzi growth-1 | T cruzi growth-2 | T cruzi growth-3 | NIH3T3 tox | 3T3 cytotox 2
O=C(Nc1ccc(Cl)cc1)N[C@@H]1CC[C@@H](CCn2cc(-c3ccccc3F)nn2)O[C@H]1CO | . | . | . | 105 | 104 | . | . | .
O=C(c1cccc(F)c1)N1C[C@@H]2[C@H](c3ccccc31)[C@H](CO)N2C(=O)Cc1ccccc1 | . | / | . | . | / | / | / | /
CCCC(=O)CC(c1ccccc1)C1C(=O)c2ccccc2C1=O (stereo unspecified) | / | . | / | / | / | / | / | /
COc1cccc(C(=O)Nc2ccc3c(c2)OC[C@@H](C)N(CCc2ccccc2)C[C@@H](C)[C@H](OC)CN(C)C3=O)c1 | . | . | . | 118 | 103 | . | . | .
C[C@@H]1CN([C@H](C)CO)C(=O)c2cc(NC(=O)Nc3cccc4ccccc34)ccc2O[C@@H]1CN(C)Cc1ccc(C(F)(F)F)cc1 | . | . | . | 92 | 97 | . | 47 | 38
N#C[C@H]1[C@H](c2ccc(C#Cc3ccccc3F)cc2)[C@@H](CO)N1C(=O)C1CCCCC1 | . | / | . | . | / | / | / | /
C[C@@H]1CN([C@H](C)CO)S(=O)(=O)c2ccc(-c3ccccc3F)cc2O[C@@H]1CN(C)Cc1cccnc1 | . | . | . | . | / | / | / | /
C[C@@H]1CN([C@H](C)CO)C(=O)c2cc(NC(=O)Nc3cccc4ccccc34)ccc2O[C@@H](C)CCCCO[C@@H]1CN(C)C(=O)c1ccccc1 | . | / | . | . | / | / | / | /
O=C(Nc1ccccc1)N1CCCCN2[C@H](CO)[C@H](c3ccc(C4=CCCCC4)cc3)[C@@H]2C1 | . | / | . | ? | 115.3 | . | . | 93.6
C[C@H](CO)N1C[C@H](C)[C@H](CN(C)Cc2ccc(C(=O)Nc3ccccc3N)cc2)OCCCC[C@H](C)Oc2ccc(NC(=O)C3CCCCC3)cc2C1=O | . | . | -92 | / | / | / | / | /

Compound activity deposited in PubChem by Broad Institute.
